High-throughput results: PubChem, several laboratories
Only some compounds are listed: those with a hit (about 2.4% of all), similar ones and a draw of the others.
Apaf-1 inh = inhibitors of human Apaf-1 apoptosome, primary screen, biochemical, DEVD-Rh110 fluorescence, uHTS | Apoptotic protease-activating factor 1 (Homo sapiens), O14727 | reconstituted apoptosome caspase-3 activity | inhibition, % at 20 µM | 330,000 compounds, 0.71% hits | AID 489030, 2010; active = inhibition of at least 40% at 20 µM
Target sequence (O14727 whole entry, looked up): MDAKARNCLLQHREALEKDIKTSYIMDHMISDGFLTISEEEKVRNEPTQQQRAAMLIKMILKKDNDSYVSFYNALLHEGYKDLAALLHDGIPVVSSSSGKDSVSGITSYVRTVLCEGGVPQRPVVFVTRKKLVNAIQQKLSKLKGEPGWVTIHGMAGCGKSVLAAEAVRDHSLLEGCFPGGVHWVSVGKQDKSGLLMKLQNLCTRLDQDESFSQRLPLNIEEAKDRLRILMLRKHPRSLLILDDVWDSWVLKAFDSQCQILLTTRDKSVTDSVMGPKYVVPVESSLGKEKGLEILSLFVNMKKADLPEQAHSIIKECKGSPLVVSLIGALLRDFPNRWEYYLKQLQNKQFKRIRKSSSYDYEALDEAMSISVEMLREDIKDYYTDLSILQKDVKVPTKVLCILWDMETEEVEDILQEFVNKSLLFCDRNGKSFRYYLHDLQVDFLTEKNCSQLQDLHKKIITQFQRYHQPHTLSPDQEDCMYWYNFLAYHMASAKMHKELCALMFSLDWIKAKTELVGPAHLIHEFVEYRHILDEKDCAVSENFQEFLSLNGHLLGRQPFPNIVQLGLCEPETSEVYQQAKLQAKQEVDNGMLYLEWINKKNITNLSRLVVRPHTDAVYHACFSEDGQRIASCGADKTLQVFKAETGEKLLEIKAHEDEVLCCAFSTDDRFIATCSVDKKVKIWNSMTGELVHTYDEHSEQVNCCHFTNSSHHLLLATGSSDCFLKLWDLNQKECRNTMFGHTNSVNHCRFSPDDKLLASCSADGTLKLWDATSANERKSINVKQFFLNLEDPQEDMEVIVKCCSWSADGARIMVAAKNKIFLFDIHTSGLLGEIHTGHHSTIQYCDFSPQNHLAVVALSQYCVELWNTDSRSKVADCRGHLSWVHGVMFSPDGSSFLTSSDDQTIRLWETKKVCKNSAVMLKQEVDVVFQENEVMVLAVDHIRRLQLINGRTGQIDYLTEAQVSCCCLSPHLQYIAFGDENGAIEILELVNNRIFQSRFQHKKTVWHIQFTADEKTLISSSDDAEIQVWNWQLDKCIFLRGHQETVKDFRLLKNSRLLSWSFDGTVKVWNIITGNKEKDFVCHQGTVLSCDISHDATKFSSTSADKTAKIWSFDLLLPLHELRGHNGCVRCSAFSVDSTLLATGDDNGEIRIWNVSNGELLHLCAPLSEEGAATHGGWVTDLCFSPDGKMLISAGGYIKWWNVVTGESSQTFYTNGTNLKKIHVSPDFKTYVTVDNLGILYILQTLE
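System: Apoptosome proteins | Medium: Hepes pH 7.5 with detergent and BSA | Also added: Cytochrome c trigger plus (Z-DEVD)2-Rh110 caspase-3 substrate | Incubation: 30 min compound preincubation, 50 min activation, room temperature | Detection: Rhodamine 110 fluorescence at Ex 480/Em 540 nm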
ANO1 activ = TMEM16A chloride channel activators or potentiators, primary screen, cell-based, HTS | Anoctamin-1 (Mus musculus), Q8BHY3 | HEK293 TMEM16A/YFP-H148Q/I152L, iodide quench fluorescence; stronger effect = lower value | B-score at 10 µM | 340,000 compounds, 0.3% hits | AID 623877, 2012;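 active = fluorescence-ratio B-score plate-corrected deviation score at least 3 library SD below zero, with starting fluorescence score within 5 deviations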;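 also: channel opened by trigger with iodide after compound preincubation; score built on the fluorescence ratio of max minus min over baseline; more negative score means more quench and so TMEM16A activation or potentiation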
UBC13 polyUb = UBC13 polyubiquitin chain formation inhibitors, primary screen, biochemical, TR-FRET, uHTS; Ubiquitin-conjugating enzyme E2 N (Homo sapiens), P61088; inhibition, % at 20 µM; 330,000 compounds, 0.47% hits; in the data active = inhibition above about 45%, passing the limit was not always enough
TMEM16A inh = TMEM16A chloride channel inhibitors, primary screen, cell-based, HTS | HEK293 TMEM16A/YFP iodide influx fluorescence, ionomycin | normalized B-score (activity score, 25-100; higher = stronger inhibition) at 10 µM | 310,000 compounds, 1.2% hits | AID 588511, 2011;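 active = ratio plate-corrected score three or more library SD toward inhibition, starting fluorescence score within five deviations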;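 also: score derived from kinetic fluorescence span divided by baseline fluorescence per well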
FID counter = compounds displacing fluorescent DNA intercalator, primary screen, artefact control for HCV NS3 helicase inhibitor project, biochemical, FID fluorescence; DNA fluorescent intercalator displacement; inhibition, % at 7.9 µM; 290,000 compounds, 0.17% hits; AID 1845, 2009; in the data active = inhibition above about 37%;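 also: higher means more ethidium bromide displaced from hairpin DNA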
TMEM16A reconf = TMEM16A chloride channel inhibitors, confirmation, cell-based, re-confirmation | 2,300 compounds, 39% hits | AID 652189, 2013 | HEK293 TMEM16A/YFP-H148Q, iodide quench fluorescence; ionomycin added to raise cell calcium | shares compounds with TMEM16A inh | inhibition, % at 10 µM;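 active = mean duplicate percent inhibition, scaled so buffer wells are 0 and the reference blocker 100, over three buffer SD above buffer mean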
HEK293 Ca mobil = calcium mobilization in TMEM16A/YFP HEK293 cells, confirmation, counter-screen for TMEM16A inhibitor project. shares compounds with TMEM16A inh. Fluo4 calcium mobilization. calcium response (% of ionomycin), % at 10 µM. 2,300 compounds, 2% hits;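 active = duplicate-averaged calcium signal over 20% of the ionomycin maximum, relative to buffer baseline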;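 also: each well's signal is peak minus trough fluorescence divided by its pre-addition baseline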
Parental YFP cnt = iodide YFP quench changes in parental YFP-HEK293, counter-screen for TMEM16A inhibitor project, cell-based; ionomycin; AID 652233, 2013; 2,300 tested, under 10 active; shares compounds with TMEM16A inh; YFP ratio F(max-min)/F0 at 10 µM;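 active = yellow fluorescent protein signal ratio exceeding the buffer control mean by over 5 SD of those controls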;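 also: ratio is mean of duplicate wells from kinetic YFP trace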
ClC-1 inh = ClC-1 chloride channel inhibition, selectivity assay for TMEM16A inhibitor project, cell-based, voltage-dependent ClC-1; 2,300 tested, under 10 active; shares compounds with TMEM16A inh; CHO ClC-1-YFP, iodide influx fluorescence quench; iodide control reads 0, buffer control 100; ratio percent, % at 10 µM; AID 652236, 2013;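 active = duplicate-mean ratio percent above the mean of iodide-only control wells, which defines zero, plus 5 of their SD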;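 also: higher percent means stronger block of ClC-1 iodide influx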
Numbers stand for hits; - = inactive; . = no result given.

SMILES	Apaf-1 inh	ANO1 activ	UBC13 polyUb	TMEM16A inh	FID counter	TMEM16A reconf	HEK293 Ca mobil	Parental YFP cnt	ClC-1 inh
O=C(c1ccc(F)cc1)C1CCN(C(=O)N2CCOCC2)CC1	-	-	-	-	-	-	-	-	-
CCOc1ccc(CCNC(=O)c2ccc(N3CCCC3=O)cc2)cc1OCC	-	-	-	25	-	-	-	-	-
Cc1nc(OCc2ccccc2)c2ccccc2n1	-	-	-	100	-	-	-	-	-
Cc1cnc(C(=O)Nc2cc(F)ccc2C)cn1	-	-	-	-	-	.	.	.	.
Cc1cc(-c2nc3cccnc3s2)ccc1NS(=O)(=O)c1ccc2c(c1)OCCO2	-	-	-	-	-	.	.	.	.
CC(C)(C)NC(=O)CON=C1c2ccccc2-c2ccccc21	-	-	-	-	-	.	.	.	.
CCOC(=O)c1c(NC(=O)c2nn(CC)cc2Br)c(C#N)nn1-c1ccccc1	-	-	-	100	-	-	-	-	-
CCS(=O)(=O)N1CCC(C(=O)Oc2ccc(Cl)cc2)CC1	-	-	-	-	-	.	.	.	.
CC[C@H](C)[C@H](NC(N)=O)C(=O)Nc1ccccc1F	-	-	-	-	-	.	.	.	.
Cc1onc(-c2c(Cl)cccc2Cl)c1COC(=O)c1ccc(Cl)cc1	-	-	-	-	-	.	.	.	.
CNS(=O)(=O)c1cccc(C(=O)OCC(=O)c2cc(C)n(-c3ccc4c(c3)OCO4)c2C)c1	-	-	-	25	-	-	-	-	-
N#CC1=C(N)OC2=C(CCc3ccccc32)C1c1ccccc1Cl (stereo not drawn)	-	-	-	-	-	38%	-	-	-
CCOc1cc(S(=O)(=O)n2cnc(C)c2)ccc1Cl	-	-	-	-	-	.	.	.	.
O=C(COc1ccc2ccccc2c1)Nc1cccc(C(=O)Nc2ccccc2C(=O)O)c1	-	-	-	-	-	.	.	.	.
Cc1ccc(-c2csc(NC(=O)CSC3=NCCS3)n2)cc1	-	-	-	100	-	51%	-	-	-
O=C(CCC(=O)N1CCSc2ccccc21)NC1CCCCC1	-	-	-	-	-	.	.	.	.
O=C(CNC(=O)COc1ccccc1)NCc1ccccc1F	-	-	-	-	-	.	.	.	.
O=C(CCSCCC(=O)NCc1ccco1)NCc1ccco1	-	.	-	-	-	-	-	-	-
COCCNC(=O)C(OC(=O)CC1Sc2ccccc2NC1=O)c1ccccc1 (stereo not drawn)	-	-	-	-	-	.	.	.	.
COc1c(C(O)CC(C)C)ccc2c1C(=O)OCc1cc(C)cc(O)c1O2 (stereo not drawn)	-	-	-	25	-	22%	-	-	-
O=C(CSc1nccn1Cc1ccccc1)Nc1nccs1	-	-	-	25	-	-	-	-	-
CCCCOCCCNC(=O)c1c(-c2ccccc2)noc1C	-	-	-	25	-	-	-	-	-
N#Cc1nc(COc2ccccc2F)oc1NCCCn1ccnc1	-	.	-	100	-	-	-	-	-
O=C(Nc1ccc(S(=O)(=O)N2CCOCC2)cc1)C1CCCCC1	-	-	-	25	-	-	-	-	-
Cc1cccc(NC(=O)C2CC(=O)NC(Nc3nc4ccccc4s3)=N2)c1 (stereo not drawn)	-	.	-	-	-	.	.	.	.
SMILES	Apaf-1 inh	ANO1 activ	UBC13 polyUb	TMEM16A inh	FID counter	TMEM16A reconf	HEK293 Ca mobil	Parental YFP cnt	ClC-1 inh
C=CCN(c1ccccc1)S(=O)(=O)c1cccc(C(=O)Nc2ccncc2)c1	-	-	-	100	.	20%	-	-	-
CC(C)(C)C1CCc2c(sc(NC(=O)C3CC=CCC3C(=O)O)c2C#N)C1 (stereo not drawn)	-	-	-	100	-	21%	-	-	-
Oc1cc(NCc2ccc(F)cc2)cc2cccnc12	-	-	-	.	.	.	.	.	.
O=C(Nc1ccc(S(=O)(=O)Nc2ccc(F)cc2)cc1)c1ccc(CN2CCOCC2)cc1	-	-	-	25	-	39%	-	-	-
CCN(CC)S(=O)(=O)c1cccc(C(=O)OCC(=O)c2ccc3c(c2)OCCO3)c1	-	-	-	25	-	16%	-	-	-
Cc1c(C(=O)NC(C)CCc2ccccc2)cccc1[N+](=O)[O-] (stereo not drawn)	-	-	-	-	-	.	.	.	.
Cn1c(=O)c(=O)n(C)c2cc(S(=O)(=O)N3CCCC3C(=O)NCc3cccnc3)ccc21 (stereo not drawn)	-	-	-	-	-	.	.	.	.
CCCCN(C(=O)c1cccc2c(=O)c(C)c(-c3ccccc3)oc12)c1ccccc1	.	-	.	.	-	.	.	.	.
CC(NC(=S)Nc1ccc(S(=O)(=O)N2CCOCC2)cc1)C1CC2CCC1C2 (stereo not drawn)	-	-	-	25	-	-	-	-	-
CCOC(=O)c1nn(-c2ccccc2)c(C#N)c1NC(=O)c1nn(CC)cc1Br	-	-	-	-	-	.	.	.	.
CCO[C@@H]1OC(C(N)=O)=C[C@H](c2coc3ccccc3c2=O)[C@H]1CCCO	-	-	-	25	.	-	-	-	-
Cn1c(C(=O)N2CCN(c3ccccc3)CC2)cc2cc(Cl)ccc21	-	-	-	-	-	.	.	.	.
Cc1cc(/C=N/n2cnnc2)c(C)n1-c1ccc(OCc2ccc(F)cc2)cc1	-	-	-	100	-	-	-	-	-
CCCC(=O)Nc1ccc(Cc2ccc(NC(=O)CCC)c(C(=O)O)c2)cc1C(=O)O	-	-	-	-	-	.	.	.	.
CCN(/C=N/c1sc2c(c1C#N)CCCCC2)CC	-	-	-	100	-	-	-	-	-
COc1ccc(C)cc1NC(=O)NCCC1=CCCCC1	-	-	-	100	-	-	-	-	-
